Results pooled from the literature.
Compare with care: the assays were run in different laboratories.
Target: Serine/threonine-protein kinase Nek6 (NEK6, Homo sapiens, UniProt Q9HC98)

SMILES | test | conditions | measurement | result
CNC(=O)c1cc(Oc2ccc(NC(=O)Nc3ccc(Cl)c(C(F)(F)F)c3)cc2)ccn1 | enzyme activity, inhibitor | 10 µM | inhibition | -16%
CN(c1ncccc1CNc1nc(Nc2ccc3c(c2)CC(=O)N3)ncc1C(F)(F)F)S(C)(=O)=O | enzyme activity, inhibitor | 1 µM | inhibition | 11.8%
C[C@H](NC(=O)c1cnc2n1[C@](C)(Cc1ccc(C#N)cc1)C(=O)N2c1cc(Cl)c(F)c(Cl)c1)C(=O)NC1(c2ccccn2)CC1 | cell-free assay, competition with immobilised ligand | 1 µM | remaining binding | 100%
COc1cc2ncnc(Nc3ccc(Oc4ccccc4)c(C)c3C)c2cc1OC | enzyme activity, inhibitor | 1 µM | inhibition | 8%
CCOCCn1cc(C(=O)Nc2ccc(-n3nc(-c4cccnc4)cc3C(F)(F)F)cn2)ccc1=O | cell-free assay, competition with immobilised ligand | 1 µM | remaining binding | 96%
Nc1ncnc2occ(-c3ccc(NC(=O)Nc4cc(C(F)(F)F)ccc4F)cc3)c12 | cell-free assay, inhibitor | 20 µM | remaining signal | 0.15%
COc1cc(/C=C/C(=O)CC(=O)/C=C/c2ccc(O)c(OC)c2)ccc1O | enzyme activity, inhibitor | 1 µM | activity vs control | 97%
CCN(CC)CCNC(=O)c1c(C)[nH]c(/C=C2\C(=O)Nc3ccc(F)cc32)c1C | enzyme activity, inhibitor | 10 µM | inhibition | -9%
CO[C@@H](C)c1c(Nc2ccc([C@H](N(C)C(=O)C3CCS(=O)(=O)CC3)C(F)(F)F)cc2)cnc2cc(Cl)nn12 | cell-free assay, competition with immobilised ligand | 1 µM | remaining binding | 97%
CCCS(=O)(=O)Nc1ccc(F)c(C(=O)c2c[nH]c3ncc(-c4ccc(Cl)cc4)cc23)c1F | enzyme activity, inhibitor | 1 µM | inhibition | < 10%
CN1CC(Oc2cnc(C#N)cc2-c2ccn3nc(NC(=O)C4CC4)cc3c2)C1 | enzyme activity, inhibitor | 1 µM | inhibition | 2%
O=C1Nc2ccc(Cl)cc2C1=Cc1cc(Cl)c(O)c(Cl)c1 | cell-free assay | 0.5 µM | remaining signal | 104%
CC(C)CC(=O)N1CCc2nc(-c3ccc(Br)cc3)nc(N(C)Cc3ccccc3)c2C1 | cell-free assay, competition with immobilised ligand | 0.1 µM | remaining binding | 100%
FC(F)(F)Oc1cccc(-c2cnc3ccc(-c4ccncc4)nn23)c1 | enzyme activity, inhibitor, radiometric | 1 µM | activity vs control | 92%
